From PubChem BioAssay
Only some compounds are listed: those with a hit (about 5.5% of all), similar ones and a draw of the others.
KCC2 mod = modulates chloride dependent transport by human KCC2 | Q9H2X9 | KCC2 cells, thallium flux FluoZin-2 fluorescence | B-score of Tl+ flux slope (higher = more flux/activation; lower = inhibition) at 10 µM | hit rate 2.2% among 190,000 | AID 1456;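 active means thallium flux slope and its plate-corrected score both differing from the plate sample mean at a set confidence after two filtering rounds, in either direction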;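 further: slope of fluorescence scaled to starting intensity during 10 to 20 s after thallium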
STAT1 act = activators of IFN-gamma induced STAT1 signaling; NIH 3T3 STAT1-luciferase reporter, luminescence; 100% = IFN-gamma alone, no compound; hit rate 2.6% among 200,000; AID 932; activation (% of control), % at 5.5 µM;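 active means activation above the screen-wide mean activation plus 3 SD, cut at about 130% in these data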;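 further: raw ratio to IFN-gamma control signal so 100% means no change and 0% no light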
STAT3 inh = STAT3 signaling inhibition; inhibition, % at 5.5 µM; hit rate 0.89% among 190,000; U3A cells, IL-6 STAT3-luciferase reporter, luminescence; host cell line lacks STAT1; AID 862;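 active means inhibition above the mean inhibition across all screened compounds plus 3 SD, cut at about 44% in these data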;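 further: 0% = DMSO only wells and 100% = 100 µM nifuroxazide control wells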
STAT1 inh = inhibitors of IFN-gamma induced STAT1 signaling; NIH 3T3 STAT1-luciferase reporter, luminescence; inhibition, % at 5.5 µM; hit rate 0.35% among 200,000; AID 920;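 active means inhibition above a set limit, the mean inhibition across all tested compounds plus 3 SD, cut at about 34% in these data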;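 further: 0% = IFN-gamma with DMSO and 100% = IFN-gamma with 300 µM nifuroxazide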
STAT3 act = increases IL-6 driven STAT3 reporter signal; U3A cells, IL-6 STAT3-luciferase reporter, luminescence; 100% = signal with IL-6 EC80 alone; activation (% of control), % at 5.6 µM; hit rate 0.91% among 190,000;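 active means activation above the screen-wide mean of compound activation plus 3 SD, cut at about 130% in these data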;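 further: 0% = background luminescence of wells with medium and substrate only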
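Material: human STAT1-deficient U3A cells with stable STAT3-luciferase reporter / Probe or stimulus: IL-6 stimulus at 33 ng/mL final / Schedule: 1 h compound pre-exposure, 6 h IL-6 stimulation, 37 °C / Technique: luminescence / Read-out basis: percent of IL-6-only median luminescence / Control set: IL-6-only high control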
HSV augment = increases HSV replication in cells | HSV replication augmentation in cells, fold increase | maximum fold increase | hit rate 0.005% among 220,000; in the data active means maximum fold increase above about 1.5; tested in PC3 cells
Starred values were filed as active, the others as inactive; i = inactive; nt = no result shown.

SMILES	KCC2 mod	STAT1 act	STAT3 inh	STAT1 inh	STAT3 act	HSV augment
Cc1cccc(Nc2cc(C)c3c(O)cccc3n2)c1C	-2.6	97	4	4	96	nt
O=c1c2cc(Cl)ccc2[nH]c(=S)n1Cc1cccs1	19*	93	-6	7	103	i
COc1ccccc1C1=NOC(CN2C(=O)c3ccccc3S2(=O)=O)C1 (stereo unspecified)	0.18	nt	nt	nt	nt	i
CC1CCc2nc(NC(=O)c3ccco3)sc2C1 (stereo unspecified)	0.21	61	97*	43*	22	i
CN(C)c1ccc(C(=O)NNC(=O)c2ccc(Cl)cc2)cc1	-1.3	nt	nt	nt	nt	i
COc1cccc(C(=O)NC(=S)Nc2ccc(Cl)cc2C(=O)O)c1	-1.2	nt	nt	nt	nt	i
COc1ccccc1Nc1ncc(-c2cccs2)s1	3.1*	136*	-61	-40	156*	i
CC(=O)c1c(C)[nH]c(C(=O)Nc2ccc(C)cn2)c1C	0.5	64	90*	39*	24	i
CCN(CC)C(=O)c1cc(-c2ccc(Br)cc2)on1	nt	147*	12	-52	90	i
COc1cc(SC)ccc1C(=O)NC(C)C	-0.02	108	14	-8	93	i
CN1CCN(S(=O)(=O)c2ccc(NC(=O)COc3ccccc3Cl)cc2)CC1	0.88	106	14	-8	90	i
O=C(Oc1ccc(-c2ccccc2)cc1)N1CCOCC1	-0.19	137*	18	-41	88	i
Clc1cnc(N/N=C/c2cccs2)c(Cl)c1	-0.37	134*	-6	-38	107	i
COC(=O)CSc1cc(C)nc2ccc(OC)cc12	-1.3	98	12	2	92	i
O=C(O)c1ccccc1NS(=O)(=O)c1ccc(NNC(=S)Nc2ccc(OC(F)F)cc2)c([N+](=O)[O-])c1	-0.13	90	10	9	94	i
Clc1ccc2nc(N3CCN(c4ccccc4)CC3)sc2c1	-0.32	137*	5	-40	98	i
O=C(NC(=S)NNC(=O)c1cccs1)c1ccc(Br)o1	15*	93	-4	8	102	i
O=C(Nc1ccc(-c2noc(COc3ccccc3Cl)n2)cc1)c1ccco1	0.066	132*	18	-34	87	i
O=C(/C=C/c1ccccc1)N/C(=C/c1ccccc1)C(=O)Nc1cccc(C(=O)O)c1	1.6	100	-5	0	106	i
O=C(O)CN1C(=O)SC(Nc2ccccc2C(=O)O)C1=O (stereo unspecified)	0.47	101	-6	-1	105	i
O=C(/C=C/c1cccs1)NC(=S)NNC(=O)c1ccccc1O	12*	98	16	1	88	i
CN1CCN(C(=O)c2ccc(CSc3ccc(Cl)cc3)cc2)CC1	-0.28	95	5	6	100	i
O=c1c2ccccc2nc(-c2cccc(Cl)c2)n1O	18*	96	0	4	99	i
CCOC(=O)CNC(=O)c1sc(NC(=O)c2ccccc2F)nc1C	0.41	129*	0	-31	102	i
COc1ccc2nc(/N=C/c3c(C)[nH]n(-c4ccc(C)cc4)c3=O)sc2c1	54*	103	-18	-4	119	i
SMILES	KCC2 mod	STAT1 act	STAT3 inh	STAT1 inh	STAT3 act	HSV augment
Oc1[nH]c2ccccc2c1N=Nc1ccccc1F	i	151*	-69	-58	154*	i
S=c1nc(-c2ccc(Br)cc2)oc2c1CCCC2	83*	114	-22	-15	122	nt
O=C(CN(C(=O)CNC(=O)c1ccco1)c1ccc2c(c1)OCCO2)NC1CCCC1	1.3	99	-2	-1	103	i
Cc1cc(-c2csc3nc[nH]c(=S)c23)cc(C)c1C	85*	86	11	14	95	i
CC(=O)Nc1ccc2nc(NC(=O)COc3ccccc3C)sc2c1	-1.1	111	10	-13	101	i
COc1ccc(CN2CCN(C(=O)c3ccc4nc(N5CCOCC5)sc4c3)CC2)c(OC)c1OC	-0.31	91	3	8	99	i
O=C(CCCc1cccs1)Nc1ccc2c(c1)OCO2	-0.22	134*	3	-37	102	i
COc1ccc(C(CC(=O)N2CCN(c3ccccc3)CC2)c2c(OC)cc(OC)c3ccc(=O)oc23)cc1 (stereo unspecified)	-1.1	nt	nt	nt	nt	i
COC(=O)N/N=C/c1cc(Br)ccc1O	0.71	96	24	2	83	i
